Source: PubChem (Broad Institute)
FGF22 binding: FGF22 (human) thermal shift binding. Q9HCT0. activity (Tm shift, normalised), % at 9.99 µM. hit rate 1.5% among 340,000. recombinant FGF22 thermal shift, SYPRO orange fluorescence; percent of sucrose octasulfate shift, DMSO zero;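 active = mean Tm shift, scaled 0 neutral to 100 positive control, at about 1.3% or above, every replicate too, limit read from the data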
Target sequence (Q9HCT0 whole entry, looked up): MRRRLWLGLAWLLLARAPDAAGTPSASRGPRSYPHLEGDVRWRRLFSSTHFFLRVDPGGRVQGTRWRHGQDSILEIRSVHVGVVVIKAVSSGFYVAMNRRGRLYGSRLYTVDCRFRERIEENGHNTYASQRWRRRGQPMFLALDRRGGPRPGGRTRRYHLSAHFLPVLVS
PGC1a acetyl inh: modulators of PGC1a acetylation. hit rate 0.17% among 350,000. U2OS PGC1a acetylation, AlphaScreen anti-acetyl-lysine; with virally co-expressed GCN5 acetyltransferase. inhibition, % at 15.6 µM;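 active = every replicate shows inhibition of at least 40%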;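 also: 0% = neutral control wells and 100% = positive control wells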
HIV Env fusion: blocks HIV Env-driven cell-cell fusion. HeLa-JRFL Env/CEM21 cell fusion, luciferase. inhibition, % at 12.3 µM. hit rate 1.1% among 360,000;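 active = mean replicate inhibition score of at least 50 and every replicate individually at or above 50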;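 also: 0% = plate neutral controls and 100% = maraviroc near 300 nM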
PAX8 inh HTS: inhibitors of PAX8 transcriptional activity in RMG-I cells; RMG-I TPO-luciferase reporter, SteadyGlo, 24 h; inhibition, % at 12.6 µM; hit rate 1.2% among 360,000; AID 652154;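 active = mean replicate inhibition at least 60% with every replicate also reaching 60%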;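 also: luciferase light reporting Pax8 driven TPO promoter activity; plate controls were median of neutral control wells for no effect and mitoxantrone controls for full effect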
FN deposit inh: fibronectin deposition inhibition. AID 743247. inhibition, % at 12.6 µM. hit rate 0.086% among 350,000. AH1F fibroblasts, Alexa488-fibronectin deposition fluorescence, overnight;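 active = mean inhibition across replicates of 30% or more, regardless of how many single replicates reach that level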;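 also: positive control wells lacked labelled fibronectin entirely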
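Test system: AH1F fibroblast monolayer depositing Alexa488-labelled fibronectin into matrix. Input: 10000 cells per well. Technique: fluorescence, ex 485 nm, em 525 nm. Buffer or medium: DMEM plus 2% serum, read in PBS. Timing: 1 h cell adhesion before compound, then overnight fibronectin incubation. Compound: single dose, pinned. Read-out basis: inhibition from reduced deposited-fibronectin fluorescence.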
EWS-Fli block: EWS/Fli transcriptional activity inhibition; A673 NR0B1-luciferase reporter, viability-normalised; inhibition, % at 12.6 µM; hit rate 0.67% among 350,000; AID 651661;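 active = mean inhibition of at least 50% after viability correction, with every replicate also passing that limit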;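 also: firefly luciferase signal divided by Alamar Blue viability fluorescence both relative to DMSO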
* = called active by the depositor; [ ] = remark or other dose. A selection: hits, their analogues and other compounds. The true share with any hit is near 3.1%.

What do the screens show for `O=C(Cc1cccnc1)N[C@H]1CC[C@@H](CCNS(=O)(=O)c2ccccc2Cl)O[C@@H]1CO`?
PGC1a acetyl inh: -1; FN deposit inh: -3

How did O=C(/C=C/c1ccc(Br)o1)Nc1nccs1 do in these assays?
FGF22 binding: 44*; HIV Env fusion: -46; PAX8 inh HTS: -86; FN deposit inh: 3; EWS-Fli block: -78

Results for COc1ccc(-c2cc(C(=O)Nc3ccccc3N3CCOCC3)c3ccccc3n2)cc1OC ?
FGF22 binding: 2.3*; HIV Env fusion: 24; PAX8 inh HTS: 44; FN deposit inh: 10; EWS-Fli block: 4

How did COc1cccc(NC(=O)N[C@@H]2CC[C@@H](CC(=O)NCc3ccccn3)O[C@H]2CO)c1 do in these assays?
FGF22 binding: 0; PGC1a acetyl inh: 2; HIV Env fusion: 13[16.7 µM]; PAX8 inh HTS: -3; FN deposit inh: 3; EWS-Fli block: 2

How did COc1ccc(S(=O)(=O)Oc2cccc(/C=N/N=C3/NC(=O)C(CC(=O)O)S3)c2)cc1 (stereo unspecified) do in these assays?
FGF22 binding: 2.6*; PGC1a acetyl inh: 0; HIV Env fusion: 3; PAX8 inh HTS: 3; FN deposit inh: -2; EWS-Fli block: 5

Results for COc1ccc(-c2cnc3c(c2)C(=O)N([C@H](C)CO)C[C@@H](C)[C@@H](CN(C)Cc2ccccc2)O3)cc1 ?
FGF22 binding: 0; PGC1a acetyl inh: 6; HIV Env fusion: 6[16.7 µM]; FN deposit inh: 0; EWS-Fli block: -8

How did C[C@H](CO)N1C[C@H](C)[C@H](CN(C)C)Oc2cc(-c3cccc(C#N)c3)ccc2S1(=O)=O do in these assays?
FGF22 binding: 0; PGC1a acetyl inh: 2; HIV Env fusion: 24[16.7 µM]; PAX8 inh HTS: -22; FN deposit inh: -14; EWS-Fli block: 1

How did C[C@H]1CN([C@@H](C)CO)C(=O)c2cc(NC(=O)CCC(F)(F)F)ccc2O[C@H]1CN(C)S(=O)(=O)c1ccc(Cl)cc1 do in these assays?
FGF22 binding: 0; PGC1a acetyl inh: 3; PAX8 inh HTS: 7; EWS-Fli block: -7

Results for C[C@@H]1CCCCO[C@H](CN(C)S(=O)(=O)c2ccc(Cl)cc2)[C@H](C)CN([C@@H](C)CO)C(=O)c2cc(NC(=O)NC3CCCCC3)ccc2O1 ?
FGF22 binding: 0; PGC1a acetyl inh: -1; HIV Env fusion: 9[16.7 µM]; PAX8 inh HTS: 63*; EWS-Fli block: 6

Results for CC(=O)Oc1cccc(N2C(=O)c3ccccc3C2=O)c1 ?
FGF22 binding: 0; PAX8 inh HTS: 78*; FN deposit inh: 7; EWS-Fli block: -7

Results for CC1=C(C(=O)Nc2ccccc2)C(c2ccco2)NC(=O)N1 (stereo unspecified) ?
PGC1a acetyl inh: 2; HIV Env fusion: 0; FN deposit inh: -2

Results for COc1cc(C2C3=C(COC3=O)Oc3cc4c(cc32)OCO4)cc(OC)c1OC(C)=O (stereo unspecified) ?
FGF22 binding: 0; PGC1a acetyl inh: -12; HIV Env fusion: 37; PAX8 inh HTS: 80*; FN deposit inh: -34; EWS-Fli block: 55*

How did CN1CCC(=NNC(=O)C(=O)Nc2cccc(Br)c2)CC1 do in these assays?
FGF22 binding: 43*; PGC1a acetyl inh: -4; HIV Env fusion: 11; PAX8 inh HTS: -19; FN deposit inh: -12; EWS-Fli block: 6

What do the screens show for `Cc1nnc(-c2ccccc2)c(=O)n1/N=C/c1c(O)ccc2ccccc12`?
PGC1a acetyl inh: 64*

Results for CCCS(=O)(=O)c1cnc(C2COc3ccccc3O2)nc1N (stereo unspecified) ?
FGF22 binding: 0; HIV Env fusion: 49; PAX8 inh HTS: 60; FN deposit inh: -1; EWS-Fli block: 86*

Results for Cc1ccc(-c2cc(C(=O)Nc3c(C)n(C)n(-c4ccccc4)c3=O)c3ccccc3n2)cc1 ?
FGF22 binding: 43*; PGC1a acetyl inh: 10; HIV Env fusion: -16; PAX8 inh HTS: 8; FN deposit inh: -4; EWS-Fli block: -24

What do the screens show for `Nc1nc(CCl)nc(Nc2cccc3ccccc23)n1`?
FGF22 binding: 0; PGC1a acetyl inh: 12; HIV Env fusion: 30; PAX8 inh HTS: 123*; FN deposit inh: 1; EWS-Fli block: 40

What do the screens show for `CCOc1cc(/C=C/C(=O)NCCc2ccc(S(N)(=O)=O)cc2)ccc1OCC(C)C`?
FGF22 binding: 0; PGC1a acetyl inh: 8; HIV Env fusion: 2; PAX8 inh HTS: 2; FN deposit inh: 10; EWS-Fli block: -4

Results for COC(=O)C[C@@H]1CC[C@H]2[C@@H](COc3ccc(NC(=O)Nc4cccc(Cl)c4)cc3C(=O)N2C)O1 ?
FGF22 binding: -1; PGC1a acetyl inh: 0; HIV Env fusion: -8[16.7 µM]; PAX8 inh HTS: 39; FN deposit inh: -4; EWS-Fli block: 45

What do the screens show for `O=C(C=CC(=O)OC1CCCCC1)OC1CCCCC1`?
FGF22 binding: 0; PGC1a acetyl inh: -22; HIV Env fusion: -12; PAX8 inh HTS: 5; FN deposit inh: 10; EWS-Fli block: -1

Results for C=CCn1c(SCC(=O)c2[nH]c(C)c(C(C)=O)c2C)nnc1-c1ccncc1 ?
PGC1a acetyl inh: 11

What do the screens show for `C[C@H](CO)N1C[C@H](C)[C@@H](CN(C)C(=O)Nc2ccc(C(F)(F)F)cc2)OCCCC[C@H](C)Oc2ccc(NC(=O)C3CCCCC3)cc2C1=O`?
FGF22 binding: 0; PGC1a acetyl inh: -4; HIV Env fusion: 14[16.7 µM]; PAX8 inh HTS: 26; EWS-Fli block: -3

Results for CCc1nnc(NC(=O)CCS(=O)(=O)Cc2ccccc2)s1 ?
FGF22 binding: 0; HIV Env fusion: -5; PAX8 inh HTS: 8; FN deposit inh: 3; EWS-Fli block: -10

What do the screens show for `O=C1C=CC(=O)N1c1ccccn1`?
FGF22 binding: 0; PGC1a acetyl inh: 3; HIV Env fusion: -23; PAX8 inh HTS: -5; EWS-Fli block: 4

Results for CCN(c1ccccc1)S(=O)(=O)c1ccc(OC)c(NC(=O)c2ccco2)c1 ?
FGF22 binding: 43*; PGC1a acetyl inh: -6; HIV Env fusion: -32; PAX8 inh HTS: 21; FN deposit inh: 13; EWS-Fli block: 0

Results for COc1ccc(-n2c(=O)/c(=C\c3cccs3)s/c2=C(/C#N)C(=O)NCCN2CCOCC2)cc1 ?
FGF22 binding: 43*; PGC1a acetyl inh: -3; HIV Env fusion: -5; PAX8 inh HTS: -4; FN deposit inh: -2; EWS-Fli block: 14

Results for COc1ccc(S(=O)(=O)Nc2cccc3c2O[C@H](CN(C)S(=O)(=O)c2ccc(C)cc2)[C@@H](C)CN([C@H](C)CO)C3=O)cc1 ?
FGF22 binding: 0; PGC1a acetyl inh: -7; HIV Env fusion: -51[16.7 µM]; PAX8 inh HTS: 8; EWS-Fli block: 2
